Measured values reported in ChEMBL document CHEMBL1142135, “Multidrug resistance conferred by novel DNA polymerase mutations in human cytomegalovirus isolates” (Antimicrob Agents Chemother, 2007).

Columns and labels:
Assay type in all cases: functional, organism-based
Human betaherpesvirus 5 [1] = test: Antiviral activity against Human CMV T2233 in HFF cells by SEAP assay; conditions: Human betaherpesvirus 5, T2233, HFF
How it was run: (§1)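 Cell-free stocks of AD169-derived recombinant viruses were inoculated at MOI 0.01 to 0.03 onto human foreskin fibroblasts. Cultures were grown without drug or with twofold increasing concentrations of GCV, FOS or CDV for 7 days. Supernatant SEAP activity was then measured. IC50 was derived by linear regression. Values are means and standard deviations of 7 to 23 replicate experiments.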

Human betaherpesvirus 5 [2] = test: Antiviral activity against Human CMV T2291 in HFF cells by PRA; conditions: Human betaherpesvirus 5, T2291, HFF
Human betaherpesvirus 5 [3] = test: Antiviral activity against Human CMV Towne in MRC5 cells by PRA; conditions: Human betaherpesvirus 5, Towne
How it was run: (§2)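 Plaque reduction in human lung MRC-5 fibroblasts, 80 to 100% confluent, infected with 50 PFU cell-free virus. Plates centrifuged 600 × g for 30 min, then 1 h at 37°C, 5% CO2. Inoculum removed; grown in duplicate with 0.625–160 μM GCV, 6.25–1,600 μM FOS or 0.0625–16 μM CDV in 0.8% carboxymethyl cellulose medium. Plaques counted at 7 days for IC50. Repeated 8–11 times; mean and SD.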

Human betaherpesvirus 5 [4] = test: Antiviral activity against Human CMV T2211 in HFF cells by SEAP assay; conditions: Human betaherpesvirus 5, T2211, HFF; how it was run: as §1
Human betaherpesvirus 5 [5] = test: Antiviral activity against Human CMV T2311 in HFF cells by PRA; conditions: Human betaherpesvirus 5, T2311, HFF
Human betaherpesvirus 5 [6] = test: Antiviral activity against Human CMV T2311 in HFF cells by SEAP assay; conditions: Human betaherpesvirus 5, T2311, HFF; how it was run: as §1
Human betaherpesvirus 5 [7] = test: Antiviral activity against Human CMV T2293 in HFF cells by PRA; conditions: Human betaherpesvirus 5, T2293, HFF
Human betaherpesvirus 5 [8] = test: Antiviral activity against Human CMV T2293 in HFF cells by SEAP assay; conditions: Human betaherpesvirus 5, T2293, HFF; how it was run: as §1
Human betaherpesvirus 5 [9] = test: Antiviral activity against Human CMV T2296 in MRC5 cells by PRA; conditions: Human betaherpesvirus 5, T2296, MRC5; how it was run: as §2
Human betaherpesvirus 5 [10] = test: Antiviral activity against Human CMV T2241 in HFF cells by SEAP assay; conditions: Human betaherpesvirus 5, T2241, HFF; how it was run: as §1
Human betaherpesvirus 5 [11] = test: Antiviral activity against Human CMV T2291 in HFF cells by SEAP assay; conditions: Human betaherpesvirus 5, T2291, HFF; how it was run: as §1
Human betaherpesvirus 5 [12] = test: Antiviral activity against Human CMV AD169 in HFF cells by PRA; conditions: Human betaherpesvirus 5, AD169, HFF
Human betaherpesvirus 5 [13] = test: Antiviral activity against Human CMV T2287 in MRC5 cells by PRA; conditions: Human betaherpesvirus 5, T2287, MRC5; how it was run: as §2

Row | Structure (SMILES) | IC50 (Human betaherpesvirus 5 [1]) | IC50 (Human betaherpesvirus 5 [2]) | IC50 (Human betaherpesvirus 5 [3]) | IC50 (Human betaherpesvirus 5 [4]) | IC50 (Human betaherpesvirus 5 [5]) | IC50 (Human betaherpesvirus 5 [6]) | IC50 (Human betaherpesvirus 5 [7]) | IC50 (Human betaherpesvirus 5 [8]) | IC50 (Human betaherpesvirus 5 [9]) | IC50 (Human betaherpesvirus 5 [10]) | IC50 (Human betaherpesvirus 5 [11]) | IC50 (Human betaherpesvirus 5 [12]) | IC50 (Human betaherpesvirus 5 [13])
1 | Nc1ccn(C[C@@H](CO)OCP(=O)(O)O)c(=O)n1 [CIDOFOVIR] | 0.3 µM | 3.3 µM | 0.3 µM | 0.2 µM | 8.9 µM | 4.7 µM | 4.9 µM | 5.2 µM | 0.6 µM | 0.3 µM | 0.7 µM | 0.9 µM | 1.8 µM
2 | Nc1nc2c(ncn2COC(CO)CO)c(=O)[nH]1 [GANCICLOVIR] | 1.4 µM | 4.1 µM | 4.9 µM | – | 12.4 µM | 30.2 µM | 10 µM | 5.6 µM | 5.4 µM | 1.4 µM | 7.1 µM | 1.9 µM | 30.1 µM
3 | O=C(O)P(=O)(O)O [FOSCARNET] | 45 µM | 431 µM | 62.8 µM | 41 µM | 732 µM | 308 µM | 122 µM | 32 µM | 63.4 µM | 42 µM | 274 µM | 78 µM | 486 µM
